The values below come from ChEMBL document CHEMBL4732017, “Discovery, affinity maturation and multimerization of small molecule ligands against human tyrosinase and tyrosinase-related protein 1” (RSC Med Chem, 2021).

Each structure is given as a SMILES string. Active and inactive are the calls of the source. The rule behind the calls is not given here.

Experiment [1] addresses 5,6-dihydroxyindole-2-carboxylic acid oxidase (Homo sapiens) (UniProt P17643). Kind of experiment: Binding affinity to human tyrosinase related protein 1 up to 10 uM by fluorescence polarization analysis. Particulars: dose microM <=10. The gist of the method:
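hTYRP1 intramelanosomal domain (residues 25–471) is serially diluted 1:1 and incubated with 50 nM fluorescein-conjugated ligand in PBS pH 7.4. Fluorescence anisotropy is read in triplicate and anisotropy values are fitted against protein concentration.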
For orientation: In fluorescence polarisation assays a small probe gives low polarisation when free and higher when bound to something large.

The target in experiment [2] is T1, Tyrosinase (Homo sapiens) (UniProt P14679).
T1 sequence (whole entry): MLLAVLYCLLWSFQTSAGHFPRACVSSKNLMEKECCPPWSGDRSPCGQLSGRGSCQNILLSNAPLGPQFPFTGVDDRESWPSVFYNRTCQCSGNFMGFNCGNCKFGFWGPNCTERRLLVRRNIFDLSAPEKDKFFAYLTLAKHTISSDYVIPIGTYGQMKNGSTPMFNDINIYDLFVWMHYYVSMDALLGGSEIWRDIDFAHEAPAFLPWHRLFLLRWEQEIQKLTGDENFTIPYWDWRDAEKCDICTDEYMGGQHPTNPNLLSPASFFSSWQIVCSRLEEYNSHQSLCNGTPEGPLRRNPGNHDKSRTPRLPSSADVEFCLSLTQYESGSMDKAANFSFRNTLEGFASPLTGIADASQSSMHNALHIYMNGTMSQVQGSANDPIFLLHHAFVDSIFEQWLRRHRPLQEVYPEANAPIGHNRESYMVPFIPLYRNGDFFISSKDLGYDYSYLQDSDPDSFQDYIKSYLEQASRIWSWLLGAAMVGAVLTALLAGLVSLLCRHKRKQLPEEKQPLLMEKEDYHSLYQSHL
The experiment in a line: Binding affinity to human tyrosinase up to 100 uM by ELISA. Particulars: dose microM <=100. The gist of the method:
(§1)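 Wells are coated overnight at 4 °C with 100 nM hTYR or hTYRP1 in PBS and blocked with 4% milk-PBS for 30–45 min. A serial dilution of fluorescein-ligand conjugate is added for 45 min in the dark. Detection uses 200 nM anti-fluorescein IgG, then protein A-HRP (1:1000), each for 45 min with washes between. Absorbance is read at 450 and 620 nm, and values are fitted.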

Experiment [3] addresses 5,6-dihydroxyindole-2-carboxylic acid oxidase (Homo sapiens) (UniProt P17643). The experiment in a line: Binding affinity to human tyrosinase related protein 1 up to 100 uM by ELISA. Conditions: dose microM <=100. The gist of the method:
as §1

Experiment [4] deals with T1, Tyrosinase (Homo sapiens). Kind of experiment: Binding affinity to human tyrosinase expressed in mouse B16F10 cells at 10 uM by fluorophore based flow cytometry assay. Particulars: B16-F10. For orientation: A flow cytometer gives signals particle by particle.
Experiment [5] addresses 5,6-dihydroxyindole-2-carboxylic acid oxidase (Homo sapiens) (UniProt P17643). The experiment in a line: Binding affinity to human tyrosinase related protein 1 expressed in mouse B16F10 cells at 10 uM by fluorophore based flow cytometry assay. Particulars: B16-F10.
For experiment [6], the target named is T1, Tyrosinase (Homo sapiens). Kind of experiment: Binding affinity to human tyrosinase at 50 uM at pH 6.8 by enzymatic assay. An outline of the steps: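 Human tyrosinase intramelanosomal domain (residues 19–456), 200 nM, with 1 mM L-DOPA and 4 mM MBTH in PBS pH 6.8 with 1% DMSO at 25 °C. Dopaquinone-MBTH absorbance at 490–510 nm is recorded over 10 min, in duplicate, and the OD–time slope is taken by linear regression. Single-point tests use a fixed 50 µM inhibitor. IC50 comes from fitting the slope against inhibitor concentration.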

Sequence of 5,6-dihydroxyindole-2-carboxylic acid oxidase (Homo sapiens) (P17643 whole entry, the tested form may be a part): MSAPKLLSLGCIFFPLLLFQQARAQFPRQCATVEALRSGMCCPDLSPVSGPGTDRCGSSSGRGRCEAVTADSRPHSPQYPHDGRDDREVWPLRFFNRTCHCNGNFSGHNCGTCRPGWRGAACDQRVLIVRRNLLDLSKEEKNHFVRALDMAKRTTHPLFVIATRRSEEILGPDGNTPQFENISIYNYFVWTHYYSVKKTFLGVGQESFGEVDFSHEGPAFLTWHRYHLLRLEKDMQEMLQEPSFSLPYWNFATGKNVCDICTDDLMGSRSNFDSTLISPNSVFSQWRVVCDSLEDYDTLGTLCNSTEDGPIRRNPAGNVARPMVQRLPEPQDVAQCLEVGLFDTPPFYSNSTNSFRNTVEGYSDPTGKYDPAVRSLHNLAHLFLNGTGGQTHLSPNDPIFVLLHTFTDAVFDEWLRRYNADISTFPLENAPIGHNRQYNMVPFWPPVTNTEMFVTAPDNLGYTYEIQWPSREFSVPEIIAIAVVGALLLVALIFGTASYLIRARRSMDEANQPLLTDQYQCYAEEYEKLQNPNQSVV

Regarding `CN(C)c1ccc(CC(=O)N[C@H](CCC(=O)NCCCCC(NC(=S)Nc2cccc3c2C(=O)OC32c3ccc(O)cc3Oc3cc(O)ccc32)C(=O)O)C(=O)NCc2ccccc2N2CCCC2)cc1` (stereo not given in full), the outcome in experiment [1] was Active.

In the case of `N=C(N)NCCC[C@@H](NC(=O)[C@@H](CC(=O)O)NC(=O)CCCCn1cc(CCCC(=O)Nc2nc(-c3ccc(O)cc3O)cs2)nn1)C(=O)N[C@H](CC(=O)O)C(=O)NCCCCCC(=O)NC(CSC1CC(=O)N(c2ccc3c(c2)C(=O)OC32c3ccc(O)cc3Oc3cc(O)ccc32)C1=O)C(=O)O` (single isomer, unassigned), the outcome in experiment [2], in experiment [3], in experiment [4] and in experiment [5] was Active.

In the case of `N=C(N)NCCC[C@@H](NC(=O)[C@@H](CC(=O)O)NC(=O)[C@H](CCCCNC(=O)[C@H](CCCCNC(=O)CCCCCNC(=O)CCCCn1cc(CCCC(=O)Nc2nc(-c3ccc(O)cc3O)cs2)nn1)NC(=O)CCCCCNC(=O)CCCCn1cc(CCCC(=O)Nc2nc(-c3ccc(O)cc3O)cs2)nn1)NC(=O)[C@H](CCCCNC(=O)CCCCCNC(=O)CCCCn1cc(CCCC(=O)Nc2nc(-c3ccc(O)cc3O)cs2)nn1)NC(=O)CCCCCNC(=O)CCCCn1cc(CCCC(=O)Nc2nc(-c3ccc(O)cc3O)cs2)nn1)C(=O)N[C@H](CC(=O)O)C(=O)NCCCCCC(=O)N[C@@H](CSC1CC(=O)N(c2ccc3c(c2)C(=O)OC32c3ccc(O)cc3Oc3cc(O)ccc32)C1=O)C(=O)O` (stereo not given in full), the outcome in experiment [2], in experiment [3], in experiment [4] and in experiment [5] was Active.

As for `CN(C)c1ccc(CC(=O)N[C@@H](CCC(=O)NCCCCC(NC(=S)Nc2cccc3c2C(=O)OC32c3ccc(O)cc3Oc3cc(O)ccc32)C(=O)O)C(=O)NCc2ccccc2N2CCCC2)cc1` (stereo not given in full), the result in experiment [1] was Active.

On to `N=C(N)NCCC[C@@H](NC(=O)[C@@H](CC(=O)O)NC(=O)[C@H](CCCCNC(=O)CCCCCNC(=O)CCCCn1cc(CCCC(=O)Nc2nc(-c3ccc(O)cc3O)cs2)nn1)NC(=O)CCCCCNC(=O)CCCCn1cc(CCCC(=O)Nc2nc(-c3ccc(O)cc3O)cs2)nn1)C(=O)N[C@H](CC(=O)O)C(=O)NCCCCCC(=O)NC(CSC1CC(=O)N(c2ccc3c(c2)C(=O)OC32c3ccc(O)cc3Oc3cc(O)ccc32)C1=O)C(=O)O` (single isomer, unassigned), for which the outcome in experiment [2], in experiment [3], in experiment [4] and in experiment [5] was Active.

Regarding `CN(C)c1ccc(CC(=O)N[C@H](CCC(N)=O)C(=O)NCc2cccc(N3CCOCC3)c2)cc1`, in experiment [6], the outcome was Active.

As for `CN(C)c1ccc(CC(=O)N[C@@H](CCC(N)=O)C(=O)NCc2cccc(N3CCOCC3)c2)cc1`, the result in experiment [6] was Active.

As to `CN(C)c1ccc(CC(=O)N[C@@H](CCC(N)=O)C(=O)NCc2ccccc2N2CCCC2)cc1`, the result in experiment [6] was Active.

Take `CN(C)c1ccc(CC(=O)N[C@H](CCC(N)=O)C(=O)NCc2ccccc2N2CCCC2)cc1`: the result in experiment [6] was Active.

For `CN(C)c1ccc(CC(=O)N[C@H](CCC(N)=O)C(=O)N2CCCN(c3ccc(F)cc3)CC2)cc1`, the result in experiment [6] was Active.

Regarding `CN(C)c1ccc(CC(=O)N[C@@H](CCC(N)=O)C(=O)N2CCCN(c3ccc(F)cc3)CC2)cc1`, the outcome in experiment [6] was Active.
